Like-named read-outs stand apart in the source and are kept apart here.

The source of these data is publication PMC3179183 (Bioorganic & medicinal chemistry letters, 2010).

The target in series [1] is T1, M5 (Homo sapiens, UniProt P08912).
T1 sequence (P08912 1-532): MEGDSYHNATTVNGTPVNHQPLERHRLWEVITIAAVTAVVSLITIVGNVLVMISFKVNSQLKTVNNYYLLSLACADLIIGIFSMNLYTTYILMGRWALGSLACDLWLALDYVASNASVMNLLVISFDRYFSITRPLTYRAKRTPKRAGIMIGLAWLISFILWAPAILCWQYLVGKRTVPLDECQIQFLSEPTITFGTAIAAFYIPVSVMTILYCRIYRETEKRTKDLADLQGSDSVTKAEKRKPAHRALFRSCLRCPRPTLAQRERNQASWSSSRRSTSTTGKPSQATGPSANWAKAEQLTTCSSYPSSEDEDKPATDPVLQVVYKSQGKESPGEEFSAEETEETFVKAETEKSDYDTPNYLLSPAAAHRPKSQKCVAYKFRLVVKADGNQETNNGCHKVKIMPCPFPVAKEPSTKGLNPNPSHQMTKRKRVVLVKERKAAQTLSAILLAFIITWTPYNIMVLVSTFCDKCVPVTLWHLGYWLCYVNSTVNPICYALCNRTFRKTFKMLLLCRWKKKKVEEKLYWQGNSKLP
The series can be described thus: M5 PAM activity, mobilization of intracellular calcium in M5 CHO cells. The series is classed as cell-based.

Series [2] concerns the target T1, M5. It is filed as cell-based. The following applies: single point 10 µM, M5-CHO cells.
The target of series [3] is T1, M5. The series can be described thus: Human M5 ACh fold-shift assay at 30 µM. The series is classed as cell-based.
Series [4] addresses T2, M1 (Homo sapiens, UniProt P11229).
T2 sequence (P11229 1-460): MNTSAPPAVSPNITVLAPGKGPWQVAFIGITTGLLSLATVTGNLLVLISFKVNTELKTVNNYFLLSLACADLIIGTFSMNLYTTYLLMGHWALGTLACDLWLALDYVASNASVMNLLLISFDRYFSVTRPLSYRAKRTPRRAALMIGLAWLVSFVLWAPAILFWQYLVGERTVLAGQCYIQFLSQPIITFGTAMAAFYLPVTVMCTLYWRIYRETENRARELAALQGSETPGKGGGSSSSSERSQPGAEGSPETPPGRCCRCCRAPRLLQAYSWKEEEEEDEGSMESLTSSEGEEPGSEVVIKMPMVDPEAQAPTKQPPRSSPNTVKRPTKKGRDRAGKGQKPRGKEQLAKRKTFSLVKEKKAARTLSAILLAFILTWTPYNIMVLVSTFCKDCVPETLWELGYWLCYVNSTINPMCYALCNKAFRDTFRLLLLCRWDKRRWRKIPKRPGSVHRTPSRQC
The series can be described thus: 30 µM fold-shift selectivity assay, M1. It is filed as cell-based. The gist of the method: (§1)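 Intracellular calcium mobilization in CHO cells expressing the receptor. Test compound at a fixed 30 µM, read as the fold-shift of the acetylcholine concentration-response. Data are means from at least three independent determinations.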

In series [5] the target is T3, M2 (Homo sapiens, UniProt P08172).
T3 sequence (P08172 1-466): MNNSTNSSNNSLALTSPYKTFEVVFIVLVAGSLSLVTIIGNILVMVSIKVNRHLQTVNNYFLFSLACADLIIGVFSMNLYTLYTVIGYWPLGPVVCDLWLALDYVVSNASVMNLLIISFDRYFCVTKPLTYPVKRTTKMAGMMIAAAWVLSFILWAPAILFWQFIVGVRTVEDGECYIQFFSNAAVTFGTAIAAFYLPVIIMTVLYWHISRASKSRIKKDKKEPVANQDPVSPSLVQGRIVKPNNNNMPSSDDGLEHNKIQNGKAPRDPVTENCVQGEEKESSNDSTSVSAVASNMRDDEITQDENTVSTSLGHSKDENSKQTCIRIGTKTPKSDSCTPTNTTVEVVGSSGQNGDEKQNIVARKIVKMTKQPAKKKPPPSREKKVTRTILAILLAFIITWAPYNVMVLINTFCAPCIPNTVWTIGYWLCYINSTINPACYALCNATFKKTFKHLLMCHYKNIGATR
The series can be described thus: 30 µM fold-shift selectivity assay, M2. The series is classed as cell-based. In a few lines:
(§2)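 Intracellular calcium mobilization in CHO cells expressing the receptor co-transfected with Gqi5 to couple it to calcium signalling. Test compound at a fixed 30 µM, read as the fold-shift of the acetylcholine concentration-response. Data are means from at least three independent determinations.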

For series [6], the target named is T4, M3 (Homo sapiens, UniProt P20309). The experiment in a line: 30 µM fold-shift selectivity assay, M3. It is filed as cell-based. In a few lines: as §1
T4 sequence (P20309 whole entry): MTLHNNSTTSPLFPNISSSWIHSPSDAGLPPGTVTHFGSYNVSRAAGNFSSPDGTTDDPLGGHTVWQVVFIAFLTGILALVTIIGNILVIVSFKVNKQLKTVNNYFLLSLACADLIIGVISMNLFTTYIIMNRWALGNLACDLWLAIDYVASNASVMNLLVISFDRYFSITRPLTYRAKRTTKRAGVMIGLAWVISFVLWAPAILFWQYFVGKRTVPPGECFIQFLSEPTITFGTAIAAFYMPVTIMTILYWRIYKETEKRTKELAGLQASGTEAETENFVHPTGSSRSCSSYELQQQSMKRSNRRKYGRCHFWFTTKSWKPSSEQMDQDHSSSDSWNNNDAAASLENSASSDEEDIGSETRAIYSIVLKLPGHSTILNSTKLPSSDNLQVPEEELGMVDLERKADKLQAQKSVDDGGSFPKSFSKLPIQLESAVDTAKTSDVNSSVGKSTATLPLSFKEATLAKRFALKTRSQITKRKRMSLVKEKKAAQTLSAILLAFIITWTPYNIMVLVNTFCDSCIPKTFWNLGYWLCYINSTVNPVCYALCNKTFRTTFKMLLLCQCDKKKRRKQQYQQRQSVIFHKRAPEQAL
The target in series [7] is T5, M4 (Homo sapiens, UniProt P08173).
T5 sequence (P08173 1-479): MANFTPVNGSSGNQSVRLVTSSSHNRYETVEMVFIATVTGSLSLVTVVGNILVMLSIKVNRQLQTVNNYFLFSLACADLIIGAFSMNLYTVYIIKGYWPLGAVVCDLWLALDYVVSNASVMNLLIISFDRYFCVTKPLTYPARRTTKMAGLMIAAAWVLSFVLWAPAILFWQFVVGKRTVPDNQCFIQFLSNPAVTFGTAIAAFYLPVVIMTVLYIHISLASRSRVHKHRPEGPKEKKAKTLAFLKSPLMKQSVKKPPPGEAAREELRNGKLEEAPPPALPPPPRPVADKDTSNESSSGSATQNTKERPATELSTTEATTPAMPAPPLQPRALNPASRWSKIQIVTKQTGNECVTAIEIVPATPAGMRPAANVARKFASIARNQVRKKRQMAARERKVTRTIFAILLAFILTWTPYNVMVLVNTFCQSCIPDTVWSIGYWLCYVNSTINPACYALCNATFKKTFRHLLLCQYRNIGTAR
The experiment in a line: 30 µM fold-shift selectivity assay, M4. The series is classed as cell-based. In a few lines: as §2

Series [8] can be described thus: Ancillary pharmacology panel. The series is classed as binding.
Series [9] deals with NET (Homo sapiens, UniProt P23975). The series can be described thus: Ancillary pharmacology panel, NET. It is filed as binding. As to conditions: same assay panel; significant = >50% inhibition at 10 µM.
NET, sequence (P23975 whole entry): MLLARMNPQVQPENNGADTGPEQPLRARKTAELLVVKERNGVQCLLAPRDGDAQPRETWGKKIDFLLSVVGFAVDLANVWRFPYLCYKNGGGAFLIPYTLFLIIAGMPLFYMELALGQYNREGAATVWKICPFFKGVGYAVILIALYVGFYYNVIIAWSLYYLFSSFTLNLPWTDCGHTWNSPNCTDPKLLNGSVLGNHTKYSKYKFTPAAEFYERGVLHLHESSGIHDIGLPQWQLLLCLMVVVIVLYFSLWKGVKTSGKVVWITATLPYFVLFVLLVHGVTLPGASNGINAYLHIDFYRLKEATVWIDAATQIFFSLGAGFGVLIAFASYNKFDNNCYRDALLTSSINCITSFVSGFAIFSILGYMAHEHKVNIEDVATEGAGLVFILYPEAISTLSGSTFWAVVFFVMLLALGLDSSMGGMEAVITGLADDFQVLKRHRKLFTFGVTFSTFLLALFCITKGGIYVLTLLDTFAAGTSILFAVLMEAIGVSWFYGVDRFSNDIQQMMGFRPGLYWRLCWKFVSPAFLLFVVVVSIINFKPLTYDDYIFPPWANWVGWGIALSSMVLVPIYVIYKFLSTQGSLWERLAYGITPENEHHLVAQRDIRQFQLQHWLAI
The target of series [10] is H1 (Homo sapiens, UniProt P35367). The series can be described thus: Ancillary pharmacology panel, H1. It is filed as binding. The following applies: same assay panel; significant = >50% inhibition at 10 µM.
H1, sequence (P35367 whole entry): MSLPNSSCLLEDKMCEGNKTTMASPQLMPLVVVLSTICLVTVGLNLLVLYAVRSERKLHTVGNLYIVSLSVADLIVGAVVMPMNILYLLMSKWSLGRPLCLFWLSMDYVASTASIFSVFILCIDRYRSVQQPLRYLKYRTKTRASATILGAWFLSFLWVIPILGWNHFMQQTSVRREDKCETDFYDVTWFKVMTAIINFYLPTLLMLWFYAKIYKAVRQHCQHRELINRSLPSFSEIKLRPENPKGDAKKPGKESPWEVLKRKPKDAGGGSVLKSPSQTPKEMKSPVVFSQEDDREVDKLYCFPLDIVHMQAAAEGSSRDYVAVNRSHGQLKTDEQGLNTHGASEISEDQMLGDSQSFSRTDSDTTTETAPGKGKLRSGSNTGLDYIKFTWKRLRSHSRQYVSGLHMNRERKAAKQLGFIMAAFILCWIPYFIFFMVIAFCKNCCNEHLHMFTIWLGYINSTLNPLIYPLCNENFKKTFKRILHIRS
Series [11] concerns the target T2, M1. The following applies: read-out: M1 EC50, cited from earlier work.
Series [12] deals with T3, M2. The following applies: read-out: M2 EC50, cited from earlier work.
The target of series [13] is T4, M3. As to conditions: read-out: M3 EC50, cited from earlier work.
Series [14] concerns the target T5, M4. The following applies: read-out: M4 EC50, cited from earlier work.
For series [15] the following is noted: cited from earlier work.
For series [16] the following is noted: in words; cited from earlier work.
Series [17] concerns the target T1, M5. The following applies: read-out: M5 EC50; vs. M2–M5; cited from earlier work.

As to `O=C1C(=O)N(Cc2ccc3c(c2)OCO3)c2ccc(OC(F)(F)F)cc21` [compound 13], the “M5 PAM activity (in words)” value in series [1] was “highly efficacious M5 PAM of comparable potency to 4”.

Turning to `O=C1C(=O)N(Cc2ccc(-c3ccncc3)cn2)c2ccc(OC(F)(F)F)cc21` [21c], in series [1], the “M5 PAM activity (in words)” value is reported as “devoid of M5 PAM activity”.

`O=C1C(=O)N(Cc2ccc(-c3ccccc3)cc2)c2ccc(OCCN3CCCC3)cc21` [10kk]: in series [2], the “ability to potentiate an EC20 of ACh” value is “did decrease the ACh EC20”.

Consider `O=C1C(=O)N(Cc2ccc(-c3cccnc3)cn2)c2ccc(OC(F)(F)F)cc21` [21b], for which the “M5 PAM activity (in words)” value in series [1] is “devoid of M5 PAM activity”.

As for `O=C1C(=O)N(Cc2ccc(-c3ccccc3)nc2)c2ccc(OC(F)(F)F)cc21` [22a], the allosteric agonism in series [3] was ~ 20%. Also, the “effect on M1, fold-shift selectivity” value in [4] is on record as “neither 22a nor 27b showed any significant effect”. Also, the “effect on M2, fold-shift selectivity” value in series [5] is reported as “neither 22a nor 27b showed any significant effect”. Also, the “effect on M3, fold-shift selectivity” value in [6] is reported as “neither 22a nor 27b showed any significant effect”. Also, in [7], the “effect on M4, fold-shift selectivity” value is given as “neither 22a nor 27b showed any significant effect”.

For `O=C1C(=O)N(Cc2c(F)cc(-c3ccccc3)cc2F)c2ccc(OC(F)(F)F)cc21` [compound 12], the “M5 PAM activity (in words)” value in [1] is “loss in both potency and efficacy”.

In the case of `O=C1C(=O)N(Cc2ccc(-c3ccccc3)cc2F)c2ccc(OC(F)(F)F)cc21` [compound 11], the “M5 PAM activity (in words)” value in series [1] is “loss in both potency and efficacy”.

On to `O=C1C(=O)N(Cc2ccc(Oc3cccc(F)n3)cc2)c2ccc(OC(F)(F)F)cc21` [27b], for which the “effect on M1, fold-shift selectivity” value in series [4] is “neither 22a nor 27b showed any significant effect”. The “effect on M2, fold-shift selectivity” value in series [5] was “neither 22a nor 27b showed any significant effect”. For the same compound, in series [6], the “effect on M3, fold-shift selectivity” value is recorded as “neither 22a nor 27b showed any significant effect”. Moreover, the “effect on M4, fold-shift selectivity” value in series [7] was “neither 22a nor 27b showed any significant effect”. In addition, the “number of targets with modest activities” value in series [8] (of the 68 targets) turned out to be 11 targets. In addition, in series [9], the “activity at NET” value was “significant activity”. Moreover, the “activity at H1” value in [10] was “significant activity”.

Take `O=C1C(=O)N(Cc2ccc(Oc3ccccc3)cc2)c2ccc(OC(F)(F)F)cc21` [compound 5]: the “number of targets with significant activity (>50% inhibition at 10 µM)” value in [8] (of 68 targets, 10 µM) was determined as 32 targets. The EC50 in series [11] (vs. M1–M4), in series [12] (vs. M1–M4), in series [13] (vs. M1–M4) and in [14] (vs. M1–M4) was more than 30 µM throughout. In [15], the logP is listed as more than 4.5. In addition, the solubility entry in series [16] is “limited solubility”.

With `Cn1cc(-c2ccc(CN3C(=O)C(=O)c4ccccc43)c(F)c2)cn1` [compound 2], the EC50 in series [17] was more than 30 µM; in series [11] (PAM) it was 0.83 µM; in series [12] (vs. M2–M5), more than 30 µM; in series [13] (vs. M2–M5), more than 30 µM; in series [14] (vs. M2–M5) it was more than 30 µM.

Regarding `CN(C)CCOc1ccc2c(c1)C(=O)C(=O)N2Cc1ccc(-c2ccccc2)cc1` [10gg], the “ability to potentiate an EC20 of ACh” value in [2] is listed as “did decrease the ACh EC20”.

Regarding `O=C1C(=O)N(Cc2ccc(-c3ccccc3)cc2)c2ccc(OC(F)(F)F)cc21` [compound 4], the EC50 in [11] (vs. M1–M4), in [12] (vs. M1–M4), in [13] (vs. M1–M4) and in series [14] (vs. M1–M4) was more than 30 µM each time. For the same compound, the logP in series [15] is listed as more than 4.5. Further, the solubility result in [16] is recorded as “limited solubility”.

Regarding `CC1CCCN(COc2ccc3c(c2)C(=O)C(=O)N3Cc2ccc(-c3ccccc3)cc2)C1` (centres unmarked) [10ee], in [2], the “ability to potentiate an EC20 of ACh” value is listed as “did decrease the ACh EC20”.
